# Measured values reported in ChEMBL document CHEMBL4828721, “Substituted dienes prepared from betulinic acid - Synthesis, cytotoxicity, mechanism of action, and pharmacological parameters” (Eur J Med Chem, 2021).
# pIC50: −log10 of the molar value. Calls of active or inactive are those of the source. No cut-off for these calls is given here.
# Assays:
# CEM-DNR = test: Cytotoxicity against daunorubicin resistant human CEM-DNR cells assessed as reduction in cell viability measured after 72 hrs by MTS assay; assay type: functional, cell-based
# HCT-116 = test: Cytotoxicity against human HCT-116 cells assessed as reduction in cell viability measured after 72 hrs by MTS assay; assay type: functional, cell-based; settings: HCT-116, 72 h
# [1] = Cytotoxicity against paclitaxel resistant human K562-Tax cells assessed as reduction in cell viability measured after 72 hrs by MTS assay; assay type: functional, cell-based
# A549 = test: Cytotoxicity against human A549 cells assessed as reduction in cell viability measured after 72 hrs by MTS assay; assay type: functional, cell-based; settings: A549, 72 h
# BJ = test: Cytotoxicity against human BJ cells assessed as reduction in cell viability measured after 72 hrs by MTS assay; assay type: cell-based
# CCRF-CEM [2] = test: Cell cycle arrest in human CCRF-CEM cells assessed as accumulation of cells at G0/G1 phase at 5 times IC50 measured after 24 hrs by propidium iodide staining based flow cytometry analysis (Rvb= 40.20%); assay type: functional
# CCRF-CEM [3] = test: Cell cycle arrest in human CCRF-CEM cells assessed as accumulation of cells at S phase at IC50 measured after 24 hrs by propidium iodide staining based flow cytometry analysis (Rvb= 38.17%); assay type: functional
# CCRF-CEM [4] = test: Cell cycle arrest in human CCRF-CEM cells assessed as accumulation of cells at G2/M phase at IC50 measured after 24 hrs by propidium iodide staining based flow cytometry analysis (Rvb= 21.62%); assay type: functional
# CCRF-CEM [5] = test: Cell cycle arrest in human CCRF-CEM cells assessed as accumulation of cells at G2/M phase at 5 times IC50 measured after 24 hrs by propidium iodide staining based flow cytometry analysis (Rvb= 21.62%); assay type: functional
# CCRF-CEM [6] = test: Induction of mitotic arrest in human CCRF-CEM cells assessed as phosphorylation of histone H3 at Ser10 at 5 times IC50 measured after 24 hrs by propidium iodide staining based flow cytometry analysis (Rvb= 1.72%); assay type: functional
# CCRF-CEM [7] = test: Inhibition of DNA synthesis in human CCRF-CEM cells at IC50 by BrdU incorporation assay (Rvb= 41.56%); assay type: functional; set-up: scale not given: the % may be the effect or the level left
# CCRF-CEM [8] = test: Inhibition of RNA synthesis in human CCRF-CEM cells at IC50 by […] incorporation assay (Rvb= 36.54%); assay type: functional; set-up: scale not given: the % may be the effect or the level left
# CCRF-CEM [9] = test: Inhibition of RNA synthesis in human CCRF-CEM cells at 5 times IC50 by […] incorporation assay (Rvb= 36.54%); assay type: functional; set-up: scale not given: the % may be the effect or the level left
# CCRF-CEM [10] = test: Induction of apoptosis in human CCRF-CEM cells assessed as live cells at 5 times IC50 measured after 24 hrs by Annexin V-FITC/PI staining based flow cytometry analysis (Rvb= 96.7%); assay type: functional
# CCRF-CEM [11] = test: Induction of apoptosis in human CCRF-CEM cells assessed as early apoptotic cells at IC50 measured after 24 hrs by Annexin V-FITC/PI staining based flow cytometry analysis (Rvb= 1.6%); assay type: functional
# CCRF-CEM [12] = test: Induction of apoptosis in human CCRF-CEM cells assessed as early apoptotic cells at 5 times IC50 measured after 24 hrs by Annexin V-FITC/PI staining based flow cytometry analysis (Rvb= 1.6%); assay type: functional
# CCRF-CEM [13] = test: Induction of apoptosis in human CCRF-CEM cells assessed as late apoptotic cells at IC50 measured after 24 hrs by Annexin V-FITC/PI staining based flow cytometry analysis (Rvb= 1.4%); assay type: functional
# CCRF-CEM [14] = test: Induction of apoptosis in human CCRF-CEM cells assessed as late apoptotic cells at 5 times IC50 measured after 24 hrs by Annexin V-FITC/PI staining based flow cytometry analysis (Rvb= 1.4%); assay type: functional
# CCRF-CEM [15] = test: Induction of apoptosis in human CCRF-CEM cells assessed as dead cells at IC50 measured after 24 hrs by Annexin V-FITC/PI staining based flow cytometry analysis (Rvb= 0.3%); assay type: functional
# In short: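 They were washed in ice-cold PBS and incubated with Annexin V-FITC plus PI for 20 min at room temperature in the dark. Cells were then pelleted and resuspended in binding buffer (10 mmol/L HEPES/NaOH pH 7.4, 140 mmol/L NaCl, 2.5 mmol/L CaCl2). Read on a FACSAria II, ≥10,000 cells per sample.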
# CCRF-CEM [16] = test: Induction of apoptosis in human CCRF-CEM cells assessed as activation of caspase 9 at 5 times IC50 measured after 24 hrs by western blot analysis; assay type: functional, cell-based
# In short: (§1)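 Protein (15 µg/lane) was resolved by 10% SDS-PAGE and transferred to nitrocellulose. Blocked in 5% milk/TBST, then probed overnight at 4 °C with primary antibodies (1:1000) and HRP secondaries. Detected by ECL, with β-actin as loading control.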
# CCRF-CEM [17] = test: Induction of apoptosis in human CCRF-CEM cells assessed as activation of caspase 3 at 5 times IC50 measured after 24 hrs by western blot analysis; assay type: functional, cell-based; in short: as §1
# CCRF-CEM [18] = test: Induction of apoptosis in human CCRF-CEM cells assessed as activation of caspase 8 at 5 times IC50 measured after 24 hrs by western blot analysis; assay type: functional, cell-based; in short: as §1
# CCRF-CEM [19] = test: Induction of apoptosis in human CCRF-CEM cells assessed as induction of PARP cleavage at 5 times IC50 measured after 24 hrs by western blot analysis; assay type: functional, cell-based; in short: as §1
# CCRF-CEM [20] = test: Induction of cell cycle arrest in human CCRF-CEM cells assessed as upregulation of p21 protein expression at 5 times IC50 measured after 24 hrs by western blot analysis; assay type: functional, cell-based; in short: as §1
# [21] = Stability in human plasma assessed as parent compound remaining at 2 uM incubated for 60 mins by RF-MS analysis; assay type: ADME, cell-free; settings: read-out: Stability
# [22] = Apparent permeability of the compound in dog MDCK-MDR1 cells at pH 7.4 at 10 micromol/L measured after 1 hr by RF-MS analysis; assay type: ADME, cell-based, Canis lupus familiaris; settings: MDCK-MDR1, pH 7.4, dose 10 µmol/L
# In short: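 Caco-2 and MDCK-MDR1 cells grown on polyester Transwell filters (0.4 and 1 µm pores) in DMEM pH 7.4 with 10% FBS; monolayer integrity checked by Lucifer Yellow rejection. Cells washed and pre-equilibrated 1 h in HBSS pH 7.4, then dosed with compound in HBSS pH 7.4. Incubation was 1 h for MDCK and 2 h for Caco-2. Samples lyophilized and quantified by RapidFire MS/MS with internal standard. Duplicates. Papp = (dQ/dt)/(C0·A).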
# [23] = Efflux ratio of apparent permeability across basolateral to apical side to apparent permeability across apical to basolateral side in human Caco2 cells at pH 7.4 at 10 micromol/L measured after 2 hrs by RF-MS analysis; assay type: ADME, cell-based; settings: Caco-2, pH 7.4, dose 10 µmol/L
# In short: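 Efflux ratio is Papp(B→A)/Papp(A→B) from bidirectional transport across Caco-2 (2 h) or MDCK-MDR1 (1 h) monolayers. Compound was dosed in HBSS pH 7.4 and quantified by RapidFire MS/MS. Run in duplicates. ER > 2 was taken as a potential P-gp substrate.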
# [24] = Apparent permeability of the compound in human Caco2 cells assessed as recovery rate at pH 7.4 at 10 micromol/L measured after 1 hr by RF-MS analysis; assay type: ADME, cell-based; settings: Caco-2, pH 7.4, dose 10 µmol/L, read-out: Activity
Compound,pIC50 (CEM-DNR),pIC50 (HCT-116),pIC50 [1],pIC50 (A549),pIC50 (BJ),Activity (CCRF-CEM [2]),Activity (CCRF-CEM [3]),Activity (CCRF-CEM [4]),Activity (CCRF-CEM [5]),Activity (CCRF-CEM [6]),Activity (CCRF-CEM [7]),Activity (CCRF-CEM [8]),Activity (CCRF-CEM [9]),Activity (CCRF-CEM [10]),Activity (CCRF-CEM [11]),Activity (CCRF-CEM [12]),Activity (CCRF-CEM [13]),Activity (CCRF-CEM [14]),Activity (CCRF-CEM [15]),Activity (CCRF-CEM [16]),further results
C=C(/C=C/c1ccc([N+](=O)[O-])cc1)[C@@H]1CC[C@]2(C(=O)O)CC[C@]3(C)[C@H](CC[C@@H]4[C@@]5(C)CC[C@H](O)C(C)(C)[C@@H]5CC[C@]43C)[C@@H]12,4.64,4.73,4.63,4.84,4.61,29.57%,28.44%,23.16%,12.81%,0.93%,43.17%,34.98%,4.07%,70.9%,2.4%,17.6%,4.9%,9.6%,1.8%,Active,"Activity (CCRF-CEM [17]): Active; Activity (CCRF-CEM [18]): inactive; Activity (CCRF-CEM [19]): Active; Activity (CCRF-CEM [20]): Active; remaining at 1 h, 2 µM [21]: 69.3%; Papp at 1 h, 10 µM [22]: 0.43 ×10⁻⁶ cm/s; efflux ratio at 2 h, 10 µM [23]: 2.5; recovery at 1 h, 10 µM [24]: 58.5%"
C=C(/C=C/c1cccc(Cl)c1)[C@@H]1CC[C@]2(C(=O)O)CC[C@]3(C)[C@H](CC[C@@H]4[C@@]5(C)CC[C@H](O)C(C)(C)[C@@H]5CC[C@]43C)[C@@H]12,4.59,4.79,4.59,4.53,< 4.30,49.79%,42.75%,14.39%,12.28%,1.52%,35.56%,18.97%,11.37%,88.5%,2.1%,5.3%,4.6%,4.7%,1.4%,Active,"Activity (CCRF-CEM [17]): Active; Activity (CCRF-CEM [18]): inactive; Activity (CCRF-CEM [19]): Active; Activity (CCRF-CEM [20]): Active; remaining at 1 h, 2 µM [21]: 89.5%; Papp at 1 h, 10 µM [22]: 22.4 ×10⁻⁶ cm/s; efflux ratio at 2 h, 10 µM [23]: 2.64; recovery at 1 h, 10 µM [24]: 42.1%"
